Experimental data from ChEMBL document CHEMBL4229333, “Effects of rigidity on the selectivity of protein kinase inhibitors” (Eur J Med Chem, 2018).

Assays:
[1] = Apparent permeability from apical to basolateral side in human Caco2 cells in absence of P-gp inhibitor by LC-MS/MS analysis; type: ADME, cell-based; conditions: Caco-2
In short: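 Caco-2 monolayer permeability, measured apical-to-basolateral and basolateral-to-apical. Compound concentrations were quantified by LC-MS/MS, and apparent permeability coefficients (Papp, cm/s) were calculated from them.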

Caco-2 = assay: Efflux ratio in human Caco2 cells in absence of P-gp inhibitor by LC-MS/MS analysis; type: ADME, cell-based
In short: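 Caco-2 bidirectional transport, with compound concentrations measured by LC-MS/MS. Efflux ratio was calculated as Papp(B−A)/Papp(A−B).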

[2] = biological target: NUAK family SNF1-like kinase 1 (Homo sapiens) (UniProt O60285); assay: Inhibition of ARK5 (unknown origin) at 1 uM by mobility shift microfluidics platform based assay relative to control
Chain of NUAK family SNF1-like kinase 1 (Homo sapiens) (O60285 whole entry): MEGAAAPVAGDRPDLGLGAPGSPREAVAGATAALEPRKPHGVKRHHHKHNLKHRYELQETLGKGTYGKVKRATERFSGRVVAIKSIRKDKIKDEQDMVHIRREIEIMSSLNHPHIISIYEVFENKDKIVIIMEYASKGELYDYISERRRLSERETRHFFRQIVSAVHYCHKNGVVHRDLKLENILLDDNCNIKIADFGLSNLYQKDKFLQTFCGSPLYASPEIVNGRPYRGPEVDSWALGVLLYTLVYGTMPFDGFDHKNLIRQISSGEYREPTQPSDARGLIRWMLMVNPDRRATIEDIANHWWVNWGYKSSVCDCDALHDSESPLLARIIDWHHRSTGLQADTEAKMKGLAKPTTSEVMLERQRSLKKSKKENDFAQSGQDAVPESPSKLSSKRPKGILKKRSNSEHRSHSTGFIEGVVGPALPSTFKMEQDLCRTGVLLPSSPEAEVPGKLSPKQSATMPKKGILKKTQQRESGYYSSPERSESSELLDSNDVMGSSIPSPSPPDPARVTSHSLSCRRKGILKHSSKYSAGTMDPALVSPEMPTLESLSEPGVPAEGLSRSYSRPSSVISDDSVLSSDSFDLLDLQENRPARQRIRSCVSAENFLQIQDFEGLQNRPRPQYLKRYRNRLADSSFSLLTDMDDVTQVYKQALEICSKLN

[3] = biological target: Aurora kinase A (Homo sapiens) (UniProt O14965); assay: Inhibition of AURORA-A (unknown origin) at 1 uM by mobility shift microfluidics platform based assay relative to control
[4] = biological target: Calcium/calmodulin-dependent protein kinase type II subunit beta (Homo sapiens) (UniProt Q13554); assay: Inhibition of CAMK2B (unknown origin) at 1 uM by mobility shift microfluidics platform based assay relative to control
[5] = biological target: Cyclin-dependent kinase 2 (Homo sapiens) (UniProt P24941); assay: Inhibition of CDK2 (unknown origin) at 1 uM by mobility shift microfluidics platform based assay relative to control
[6] = biological target: Cyclin-T1/Cyclin-dependent-like kinase 5 (Homo sapiens) (UniProt Q00535+O60563); assay: Inhibition of CDK5/cyclin T1 (unknown origin) at 1 uM by mobility shift microfluidics platform based assay relative to control; type: protein-complex assay
[7] = biological target: Casein kinase I isoform gamma-1 (Homo sapiens) (UniProt Q9HCP0); assay: Inhibition of CK1-gamma1 (unknown origin) at 1 uM by mobility shift microfluidics platform based assay relative to control
[8] = biological target: Ephrin type-A receptor 8 (Homo sapiens) (UniProt P29322); assay: Inhibition of EPH-A8 (unknown origin) at 1 uM by mobility shift microfluidics platform based assay relative to control
[9] = biological target: Tyrosine-protein kinase Fgr (Homo sapiens) (UniProt P09769); assay: Inhibition of FGR (unknown origin) at 1 uM by mobility shift microfluidics platform based assay relative to control
[10] = biological target: Glycogen synthase kinase-3 alpha (Homo sapiens) (UniProt P49840); assay: Inhibition of GSK-3-alpha (unknown origin) at 1 uM by mobility shift microfluidics platform based assay relative to control
[11] = biological target: Serine/threonine-protein kinase haspin (Homo sapiens) (UniProt Q8TF76); assay: Inhibition of HASPIN (unknown origin) at 1 uM by mobility shift microfluidics platform based assay relative to control
Chain of Serine/threonine-protein kinase haspin (Homo sapiens) (Q8TF76 whole entry): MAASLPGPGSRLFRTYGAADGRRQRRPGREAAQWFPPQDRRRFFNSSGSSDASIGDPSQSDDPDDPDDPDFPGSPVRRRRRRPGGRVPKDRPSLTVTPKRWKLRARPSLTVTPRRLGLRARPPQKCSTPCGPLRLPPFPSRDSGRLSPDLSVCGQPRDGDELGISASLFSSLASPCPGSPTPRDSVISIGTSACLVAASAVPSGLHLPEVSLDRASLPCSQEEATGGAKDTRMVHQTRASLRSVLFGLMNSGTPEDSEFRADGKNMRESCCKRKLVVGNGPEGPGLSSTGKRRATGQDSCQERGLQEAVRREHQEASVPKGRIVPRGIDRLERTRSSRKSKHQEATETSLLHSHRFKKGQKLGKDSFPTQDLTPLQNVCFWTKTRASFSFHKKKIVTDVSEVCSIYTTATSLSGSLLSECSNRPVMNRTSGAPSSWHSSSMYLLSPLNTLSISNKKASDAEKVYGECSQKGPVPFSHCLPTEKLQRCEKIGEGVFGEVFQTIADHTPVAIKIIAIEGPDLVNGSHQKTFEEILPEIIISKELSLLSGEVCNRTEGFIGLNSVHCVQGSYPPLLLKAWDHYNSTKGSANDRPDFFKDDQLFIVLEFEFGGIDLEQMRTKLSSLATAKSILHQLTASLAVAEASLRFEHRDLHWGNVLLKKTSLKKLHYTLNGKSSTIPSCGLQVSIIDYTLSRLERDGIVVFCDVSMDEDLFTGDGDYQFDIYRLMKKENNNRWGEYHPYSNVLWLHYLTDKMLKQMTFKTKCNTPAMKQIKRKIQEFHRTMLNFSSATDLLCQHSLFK

[12] = biological target: Tyrosine-protein kinase HCK (Homo sapiens) (UniProt P08631); assay: Inhibition of HCK (unknown origin) at 1 uM by mobility shift microfluidics platform based assay relative to control
[13] = biological target: Insulin receptor (Homo sapiens) (UniProt P06213); assay: Inhibition of INSR (unknown origin) at 1 uM by mobility shift microfluidics platform based assay relative to control
[14] = biological target: Insulin receptor-related protein (Homo sapiens) (UniProt P14616); assay: Inhibition of IRR (unknown origin) at 1 uM by mobility shift microfluidics platform based assay relative to control
[15] = biological target: Tyrosine-protein kinase JAK2 (Homo sapiens) (UniProt O60674); assay: Inhibition of JAK2 (unknown origin) at 1 uM by mobility shift microfluidics platform based assay relative to control
Chain of Tyrosine-protein kinase JAK2 (Homo sapiens) (O60674 whole entry): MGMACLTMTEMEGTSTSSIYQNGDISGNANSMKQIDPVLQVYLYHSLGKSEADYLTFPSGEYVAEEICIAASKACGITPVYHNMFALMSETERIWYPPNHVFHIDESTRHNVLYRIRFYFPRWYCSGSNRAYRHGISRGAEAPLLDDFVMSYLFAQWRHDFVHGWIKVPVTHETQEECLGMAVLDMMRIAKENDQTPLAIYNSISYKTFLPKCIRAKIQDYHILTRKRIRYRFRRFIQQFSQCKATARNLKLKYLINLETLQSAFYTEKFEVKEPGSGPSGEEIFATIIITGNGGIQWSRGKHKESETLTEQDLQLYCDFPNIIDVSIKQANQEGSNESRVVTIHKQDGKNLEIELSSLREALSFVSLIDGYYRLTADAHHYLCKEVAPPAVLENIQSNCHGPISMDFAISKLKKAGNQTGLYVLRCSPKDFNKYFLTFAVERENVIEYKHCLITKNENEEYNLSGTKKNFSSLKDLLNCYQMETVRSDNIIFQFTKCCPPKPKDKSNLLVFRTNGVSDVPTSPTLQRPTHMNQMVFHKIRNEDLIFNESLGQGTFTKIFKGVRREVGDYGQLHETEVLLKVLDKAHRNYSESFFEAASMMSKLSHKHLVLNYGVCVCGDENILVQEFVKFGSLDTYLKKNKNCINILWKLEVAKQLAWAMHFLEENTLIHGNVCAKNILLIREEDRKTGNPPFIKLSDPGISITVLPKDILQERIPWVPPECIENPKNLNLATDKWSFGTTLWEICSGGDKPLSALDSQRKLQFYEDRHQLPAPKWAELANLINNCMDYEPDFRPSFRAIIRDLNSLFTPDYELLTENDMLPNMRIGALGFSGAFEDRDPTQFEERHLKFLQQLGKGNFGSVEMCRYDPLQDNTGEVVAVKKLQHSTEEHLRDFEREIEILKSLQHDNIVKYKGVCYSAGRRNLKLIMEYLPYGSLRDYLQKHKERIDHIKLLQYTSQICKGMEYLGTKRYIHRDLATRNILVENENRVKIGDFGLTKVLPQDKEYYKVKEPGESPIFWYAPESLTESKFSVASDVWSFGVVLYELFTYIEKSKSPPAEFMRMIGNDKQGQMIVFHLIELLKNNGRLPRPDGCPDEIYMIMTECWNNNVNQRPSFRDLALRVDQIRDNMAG

[16] = biological target: Mitogen-activated protein kinase 9 (Homo sapiens) (UniProt P45984); assay: Inhibition of JNK2 (unknown origin) at 1 uM by mobility shift microfluidics platform based assay relative to control
[17] = biological target: Tyrosine-protein kinase Lck (Homo sapiens) (UniProt P06239); assay: Inhibition of LCK (unknown origin) at 1 uM by mobility shift microfluidics platform based assay relative to control
[18] = biological target: MAP kinase-activated protein kinase 3 (Homo sapiens) (UniProt Q16644); assay: Inhibition of MAPKAPK3 (unknown origin) at 1 uM by mobility shift microfluidics platform based assay relative to control
[19] = biological target: SRSF protein kinase 3 (Homo sapiens) (UniProt Q9UPE1); assay: Inhibition of MSSK1 (unknown origin) at 1 uM by mobility shift microfluidics platform based assay relative to control
[20] = biological target: Serine/threonine-protein kinase 38-like (Homo sapiens) (UniProt Q9Y2H1); assay: Inhibition of NDR2 (unknown origin) at 1 uM by mobility shift microfluidics platform based assay relative to control
[21] = biological target: Ribosomal protein S6 kinase beta-1 (Homo sapiens) (UniProt P23443); assay: Inhibition of P70S6K1 (unknown origin) at 1 uM by mobility shift microfluidics platform based assay relative to control
[22] = biological target: Serine/threonine-protein kinase PAK 6 (Homo sapiens) (UniProt Q9NQU5); assay: Inhibition of PAK6 (unknown origin) at 1 uM by mobility shift microfluidics platform based assay relative to control
[23] = biological target: PAS domain-containing serine/threonine-protein kinase (Homo sapiens) (UniProt Q96RG2); assay: Inhibition of PASK (unknown origin) at 1 uM by mobility shift microfluidics platform based assay relative to control
[24] = biological target: Eukaryotic translation initiation factor 2-alpha kinase 3 (Homo sapiens) (UniProt Q9NZJ5); assay: Inhibition of PERK (unknown origin) at 1 uM by mobility shift microfluidics platform based assay relative to control
[25] = biological target: Protein kinase C eta type (Homo sapiens) (UniProt P24723); assay: Inhibition of PKC-eta (unknown origin) at 1 uM by mobility shift microfluidics platform based assay relative to control
[26] = biological target: Serine/threonine-protein kinase N2 (Homo sapiens) (UniProt Q16513); assay: Inhibition of PKN2 (unknown origin) at 1 uM by mobility shift microfluidics platform based assay relative to control
Chain of Serine/threonine-protein kinase N2 (Homo sapiens) (Q16513 whole entry, looked up): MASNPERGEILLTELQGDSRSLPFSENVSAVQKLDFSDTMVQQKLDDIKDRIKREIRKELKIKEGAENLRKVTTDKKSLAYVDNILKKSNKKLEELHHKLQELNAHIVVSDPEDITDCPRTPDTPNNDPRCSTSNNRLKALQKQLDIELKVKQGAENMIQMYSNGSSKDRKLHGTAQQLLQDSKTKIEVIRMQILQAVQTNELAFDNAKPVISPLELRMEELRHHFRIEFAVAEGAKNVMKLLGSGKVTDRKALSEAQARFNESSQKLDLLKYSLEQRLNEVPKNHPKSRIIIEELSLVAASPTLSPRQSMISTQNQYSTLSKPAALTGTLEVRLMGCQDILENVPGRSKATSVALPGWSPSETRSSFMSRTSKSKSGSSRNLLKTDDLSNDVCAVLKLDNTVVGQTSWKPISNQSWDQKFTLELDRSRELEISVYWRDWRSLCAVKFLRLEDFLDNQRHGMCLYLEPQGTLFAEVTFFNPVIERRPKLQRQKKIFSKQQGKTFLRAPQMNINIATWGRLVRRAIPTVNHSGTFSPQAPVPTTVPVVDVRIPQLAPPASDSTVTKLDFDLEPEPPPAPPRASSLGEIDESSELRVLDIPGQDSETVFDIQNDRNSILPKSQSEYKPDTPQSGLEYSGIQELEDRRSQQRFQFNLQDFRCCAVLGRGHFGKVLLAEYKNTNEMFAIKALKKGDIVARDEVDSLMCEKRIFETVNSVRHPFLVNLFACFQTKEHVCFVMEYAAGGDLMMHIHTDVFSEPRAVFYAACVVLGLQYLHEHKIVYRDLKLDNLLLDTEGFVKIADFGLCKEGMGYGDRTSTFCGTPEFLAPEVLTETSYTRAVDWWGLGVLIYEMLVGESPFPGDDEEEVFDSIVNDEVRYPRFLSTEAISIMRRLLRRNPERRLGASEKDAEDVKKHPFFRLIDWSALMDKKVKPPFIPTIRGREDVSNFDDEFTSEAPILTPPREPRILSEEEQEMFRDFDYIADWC

[27] = biological target: MAP kinase-activated protein kinase 5 (Homo sapiens) (UniProt Q8IW41); assay: Inhibition of PRAK (unknown origin) at 1 uM by mobility shift microfluidics platform based assay relative to control
Chain of MAP kinase-activated protein kinase 5 (Homo sapiens) (Q8IW41 whole entry): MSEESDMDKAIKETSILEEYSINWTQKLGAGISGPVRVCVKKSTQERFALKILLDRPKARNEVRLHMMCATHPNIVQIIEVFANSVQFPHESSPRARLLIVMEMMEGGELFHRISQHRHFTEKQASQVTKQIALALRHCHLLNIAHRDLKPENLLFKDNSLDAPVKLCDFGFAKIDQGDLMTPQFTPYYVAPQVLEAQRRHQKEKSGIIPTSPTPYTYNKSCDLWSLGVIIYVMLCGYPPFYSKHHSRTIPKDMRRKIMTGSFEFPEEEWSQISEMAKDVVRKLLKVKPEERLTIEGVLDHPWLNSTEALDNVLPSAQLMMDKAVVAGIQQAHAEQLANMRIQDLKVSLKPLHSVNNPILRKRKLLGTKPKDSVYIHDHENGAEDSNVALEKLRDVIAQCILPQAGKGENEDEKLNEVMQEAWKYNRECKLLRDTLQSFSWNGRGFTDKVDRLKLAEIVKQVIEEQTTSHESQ

[28] = biological target: Serine/threonine-protein kinase D2 (Homo sapiens) (UniProt Q9BZL6); assay: Inhibition of PRKD2 (unknown origin) at 1 uM by mobility shift microfluidics platform based assay relative to control
[29] = biological target: Sphingosine kinase 1 (Homo sapiens) (UniProt Q9NYA1); assay: Inhibition of SPHK1 (unknown origin) at 1 uM by mobility shift microfluidics platform based assay relative to control
[30] = biological target: Tyrosine-protein kinase TXK (Homo sapiens) (UniProt P42681); assay: Inhibition of TXK (unknown origin) at 1 uM by mobility shift microfluidics platform based assay relative to control
[31] = test system: Serine/threonine-protein kinase B-raf (Homo sapiens), P15056 [V600E]; assay: Ratio of IC50 for inhibition of BRAF V600E mutant (unknown origin) after 20 mins by immunoblotting assay to IC50 for inhibition of full length FLAG-tagged BRAF V600E mutant (unknown origin) expressed in HEK293 cells assessed as decrease in MEK phosphorylation by immunoblotting assay; type: cell-based
Chain of Serine/threonine-protein kinase B-raf (Homo sapiens), P15056 [V600E] (P15056 whole entry V600E): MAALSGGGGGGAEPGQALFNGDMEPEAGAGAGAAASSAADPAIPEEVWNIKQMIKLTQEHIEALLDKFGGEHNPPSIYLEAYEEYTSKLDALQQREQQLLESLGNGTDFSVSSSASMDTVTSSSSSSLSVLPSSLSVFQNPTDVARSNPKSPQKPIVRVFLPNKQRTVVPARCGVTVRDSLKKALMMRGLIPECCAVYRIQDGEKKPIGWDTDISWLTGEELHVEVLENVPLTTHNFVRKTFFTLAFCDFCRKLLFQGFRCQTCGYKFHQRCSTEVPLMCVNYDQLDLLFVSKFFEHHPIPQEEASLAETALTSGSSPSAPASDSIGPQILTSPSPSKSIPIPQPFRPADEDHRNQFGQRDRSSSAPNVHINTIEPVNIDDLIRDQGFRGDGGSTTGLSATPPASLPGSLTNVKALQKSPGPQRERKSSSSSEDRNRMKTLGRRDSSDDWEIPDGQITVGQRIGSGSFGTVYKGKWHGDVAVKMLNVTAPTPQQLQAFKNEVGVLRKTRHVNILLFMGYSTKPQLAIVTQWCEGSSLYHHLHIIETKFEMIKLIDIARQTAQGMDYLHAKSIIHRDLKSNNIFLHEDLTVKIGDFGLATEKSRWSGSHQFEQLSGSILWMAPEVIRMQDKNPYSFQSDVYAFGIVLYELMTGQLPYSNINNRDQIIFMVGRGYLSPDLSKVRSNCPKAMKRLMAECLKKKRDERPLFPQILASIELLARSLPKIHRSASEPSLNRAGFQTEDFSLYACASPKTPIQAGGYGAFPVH

CC(C)n1nc(C#Cc2cccc(NC(=O)c3cccc(C(F)(F)F)c3)c2)c2c(N)ncnc21
Papp A→B [1]: 0.5 ×10⁻⁶ cm/s
Ratio (Caco-2): 1.2
inhibition [2]: 14%
inhibition [3]: 90%
inhibition [4]: 1%
inhibition [5]: 3%
inhibition [6]: 5%
inhibition [7]: 9%
inhibition [8]: 100%
inhibition [9]: 99%
inhibition [10]: 5%
inhibition [11]: 5%
inhibition [12]: 107%
inhibition [13]: 12%
inhibition [14]: 2%
inhibition [15]: 77%
inhibition [16]: 26%
inhibition [17]: 100%
inhibition [18]: 13%
inhibition [19]: 9%
inhibition [20]: 1%
inhibition [21]: 5%
inhibition [22]: -1%
inhibition [23]: -4%
inhibition [24]: 29%
inhibition [25]: -5%
inhibition [26]: 3%
inhibition [27]: -1%
inhibition [28]: 1%
inhibition [29]: 2%
inhibition [30]: 94%
Ratio IC50 [31]: 2 to 4

CC(C)n1nc(C#Cc2cccc3cc(-c4cccc(C(F)(F)F)c4)ncc23)c2c(N)ncnc21
Papp A→B [1]: 0.8 ×10⁻⁶ cm/s
Ratio (Caco-2): 3.2
inhibition [2]: 1%
inhibition [3]: 29%
inhibition [4]: 5%
inhibition [5]: 1%
inhibition [6]: -2%
inhibition [7]: -5%
inhibition [8]: 97%
inhibition [9]: 71%
inhibition [10]: 6%
inhibition [11]: 1%
inhibition [12]: 81%
inhibition [13]: 5%
inhibition [14]: -3%
inhibition [15]: 3%
inhibition [16]: 8%
inhibition [17]: 85%
inhibition [18]: 3%
inhibition [19]: 0%
inhibition [20]: -1%
inhibition [21]: 1%
inhibition [22]: 3%
inhibition [23]: 1%
inhibition [24]: 0%
inhibition [25]: 2%
inhibition [26]: 8%
inhibition [27]: 7%
inhibition [28]: 2%
inhibition [29]: 4%
inhibition [30]: 5%
Ratio IC50 [31]: 2 to 4
